GSH fluor: GSH bead compound fluorescence profile | fluorescence (KMESF) at 10 µM | 190,000 tested, 0.25% active | GSH beads flow cytometry, compound fluorescence 488/530 nm; hits give high values | AID 1776; in the data active means fluorescence above about 89;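 further: glutathione beads carrying GST-tagged Bcl family fusion proteins plus one bare bead set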
Arrestin-AP2 inh: blocks beta-arrestin peptide binding to AP2 adaptin; FITC-arrestin peptide / GST-AP2 beads, flow cytometry; AP2 beta2 appendage carries R879A mutation; inhibition, % at 10 µM; 340,000 tested, 0.31% active; AID 504490;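 active means inhibition above a set limit, near 3 SD of compounds lacking own fluorescence, cut at about 54% in these data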
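system = GST-tagged AP2 beta2-adaptin appendage (R879A) on 4 µm glutathione beads | reagent = FITC-labelled arrestin peptide probe, 50 nM final | schedule = compound with beads 12 min RT, then probe 1 h RT | signal = HyperCyt-sampled flow cytometry, FL1 channel, ex 488/em 535 nm | read-out = percent response from loss of bead-bound FITC fluorescence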
Avidin fluor: avidin bead compound fluorescence profile; 220,000 tested, 0.38% active; fluorescence (KMESF) at 10 µM; Avidin beads, compound fluorescence 488/530 nm, flow cytometry; hits give high values; in the data active means fluorescence above about 47
Pemphigus Ab inh: human desmoglein-3 autoantibody binding inhibition; DSG3-coupled beads, scFv-anti-DSG3-GFP binding, flow cytometry; hits give low values; binding (percent of control), % at 10 µM; P32926; AID 588358; 310,000 tested, 0.48% active;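 active means binding more than 3 SD below its plate's average and above zero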;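 further: hits lower antibody fragment binding to DSG3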
Target sequence (P32926 whole entry, looked up, the tested form may be a part): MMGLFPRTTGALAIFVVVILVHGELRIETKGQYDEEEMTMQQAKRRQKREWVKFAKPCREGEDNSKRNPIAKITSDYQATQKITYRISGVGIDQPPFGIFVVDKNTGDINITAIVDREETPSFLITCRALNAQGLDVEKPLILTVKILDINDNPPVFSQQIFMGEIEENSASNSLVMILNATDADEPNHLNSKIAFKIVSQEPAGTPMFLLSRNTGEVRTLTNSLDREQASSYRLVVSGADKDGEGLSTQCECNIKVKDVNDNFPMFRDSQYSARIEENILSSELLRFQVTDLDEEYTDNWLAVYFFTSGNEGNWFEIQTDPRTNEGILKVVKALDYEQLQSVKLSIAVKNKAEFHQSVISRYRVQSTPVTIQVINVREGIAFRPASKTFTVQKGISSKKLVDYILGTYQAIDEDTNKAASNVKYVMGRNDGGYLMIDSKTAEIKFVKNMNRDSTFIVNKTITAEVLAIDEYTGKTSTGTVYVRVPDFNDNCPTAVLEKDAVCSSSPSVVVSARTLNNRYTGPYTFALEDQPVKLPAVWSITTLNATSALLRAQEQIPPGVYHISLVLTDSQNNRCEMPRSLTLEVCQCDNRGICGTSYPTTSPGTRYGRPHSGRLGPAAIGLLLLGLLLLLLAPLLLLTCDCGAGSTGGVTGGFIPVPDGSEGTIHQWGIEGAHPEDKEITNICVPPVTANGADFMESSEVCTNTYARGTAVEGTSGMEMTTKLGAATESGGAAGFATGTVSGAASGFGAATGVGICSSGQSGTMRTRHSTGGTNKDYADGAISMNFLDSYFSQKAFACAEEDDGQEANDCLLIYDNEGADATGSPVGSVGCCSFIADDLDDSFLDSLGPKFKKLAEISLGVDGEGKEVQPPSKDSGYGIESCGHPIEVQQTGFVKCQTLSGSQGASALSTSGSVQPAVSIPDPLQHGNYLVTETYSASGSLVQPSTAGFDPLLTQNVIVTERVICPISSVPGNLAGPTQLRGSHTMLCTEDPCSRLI
Each line names hits and unclear results; the compound was inactive in the other large screens. In the library only some 1.1% were active in any assay of this set; here they are far more common.

COc1ccc(C2C(C(=O)NC(C)C)c3ccccc3C(=O)N2C)cc1OC (stereo not given)	Avidin fluor 54
COCCCn1c(SCC(=O)Nc2ccccc2F)nnc1-c1ccoc1C	none (no result: GSH fluor, Avidin fluor)
O=CNn1cnc2c(oc3nc(-c4ccccc4)cc(-c4ccco4)c32)c1=O	Pemphigus Ab inh 77.6
COc1ccc(-c2cc(C(=O)N/N=C/c3ccc4c(c3)OCO4)c3ccccc3n2)c(OC)c1	Pemphigus Ab inh 77
CCOC(=O)C1=C(N)n2c(s/c(=C\c3ccncc3)c2=O)=C(C(=O)OCC)C1c1ccncc1 (stereo not given)	none
O=C(CCN1CCCCC1)Nc1ccc(Br)cc1	Avidin fluor 49
Cc1ccc(-c2cn3cccnc3n2)cc1NC(=O)c1ccc(Br)o1	Pemphigus Ab inh 81
N#C/C(=C/c1ccc(N2CCCCC2)o1)C(=O)Nc1ccc2ccccc2c1	Avidin fluor 111
CCOc1ccccc1N1CC(C(=O)Nc2cccc(S(=O)(=O)N3CCCCC3)c2)CC1=O (stereo not given)	Avidin fluor 54
CCCCCC(=O)N1C[C@@H](O)[C@H](n2cc(-c3ccc(F)cc3)nn2)C[C@@H]1c1ccc(OC)cc1	Pemphigus Ab inh 78.6 (no result: GSH fluor, Arrestin-AP2 inh, Avidin fluor)
CC1(c2ccccc2)NC(=O)N(CC(=O)N(CC(=O)Nc2ccccc2C(F)(F)F)Cc2ccco2)C1=O (stereo not given)	none (no result: GSH fluor, Avidin fluor)
O=C(NN1CCOCC1)c1ccc(Cl)cc1	none
CC(Oc1ccc2c(-c3ccccc3)cc(=O)oc2c1)C(=O)NCC(O)c1ccccc1 (stereo not given)	none (no result: GSH fluor, Avidin fluor, Pemphigus Ab inh)
Brc1cccc(C2Nc3cccc4cccc(c34)N2)c1	none (no result: GSH fluor, Avidin fluor)
Cn1cc(Br)c(-c2cccc(N3C(=O)CCCC3=O)c2)n1	none (no result: GSH fluor, Pemphigus Ab inh)
Clc1ccc(-c2nc3cc(CN4CCCCC4)ccc3o2)cc1	Pemphigus Ab inh 72 (no result: GSH fluor, Avidin fluor)
N#CC(C#N)=C1C=C2C=C(N3CCCCC3)CCC2CC1 (stereo not given)	GSH fluor 99, Avidin fluor 84 (no result: Arrestin-AP2 inh, Pemphigus Ab inh)
CC(=O)c1ccc(-c2nnc(CCC(=O)N3CCCC(C(=O)CC(C)C)C3)o2)s1 (stereo not given)	none (no result: GSH fluor, Avidin fluor)
Cc1nc(N)c(Cc2ccccc2F)c(N)n1	Pemphigus Ab inh 24.0
CC(NC(=O)/C=C/c1ccco1)c1nc2ccccc2n1Cc1ccccc1F (stereo not given)	Pemphigus Ab inh 81.0
Nc1ccc(-c2ccc(N)cc2C(F)(F)F)c(C(F)(F)F)c1	Avidin fluor 123
COc1cc2c3c(c1OC)C1(C=CC(=O)C=C1)CC3N(C(=O)CCC(=O)O)CC2 (stereo not given)	none (no result: GSH fluor)
Cc1ccc(-c2nnc(SCC(=O)Nc3ccccc3F)o2)cc1	none
COc1ccc(NS(=O)(=O)c2ccc(-c3coc(C)n3)cc2)cc1OC	none (no result: GSH fluor, Avidin fluor)
OC[C@@H]1CCCN1Cc1cn(-c2ccccc2)nc1-c1ccc2c(c1)OCO2	none
Cc1cccc(N2CCN(Cc3cc(=O)n4ccsc4n3)CC2)c1C	none
CCCCCCCCOC(=O)CCc1c(C)[nH]c(=S)[nH]c1=O	Pemphigus Ab inh 11
Cc1c(NS(C)(=O)=O)c(=O)n(-c2ccccc2)n1C	GSH fluor 252
O=C(c1cnn2c(C(F)(F)F)cc(-c3cccs3)nc12)N1CCN(C(c2ccccc2)c2ccccc2)CC1	GSH fluor 126
CC(=O)Nc1nc(C)c(CCCOc2ccc([N+](=O)[O-])cc2)c(=O)[nH]1	Avidin fluor 47 (no result: GSH fluor)
N#Cc1c(-c2ccccc2)ccn(Cc2ccc(Cl)cc2)c1=O	Avidin fluor 49
CCCCOc1ccc(CN2CCSCC2)cc1	none (no result: GSH fluor, Avidin fluor)
O=c1[nH]c(=O)c2nc3c4ccccc4c4ccccc4c3nc2[nH]1	Pemphigus Ab inh 29
O=[N+]([O-])c1ccc(CNc2ccc(Cl)cc2)s1	none (no result: GSH fluor, Avidin fluor)
COC(=O)c1cc(NC(=O)c2cccc(Cl)c2)c(=O)oc1/C=C/Nc1cc(C)cc(C)c1	GSH fluor 173 (no result: Arrestin-AP2 inh, Pemphigus Ab inh)
COc1ccc(N2CCN(Cc3nc4scc(-c5ccccc5)c4c(=O)[nH]3)CC2)cc1	Pemphigus Ab inh 48.5
CCC(CC)C(=O)Nc1cccc(C(=O)Nc2ccc(S(N)(=O)=O)cc2)c1	none
Cc1onc(-c2c(F)cccc2Cl)c1C(=O)OCC(=O)Nc1c(C)n(C)n(-c2ccccc2)c1=O	GSH fluor 279
Cc1cc2ccccc2n1CCNC(=O)c1ccc(S(=O)(=O)N2CCOCC2)cc1	Pemphigus Ab inh 83
COc1ccccc1NC(=O)Cn1cc(C(=O)C(=O)N2CCOCC2)c2ccccc21	none (no result: GSH fluor, Avidin fluor)
Cc1cc(Cl)ccc1N(CC(=O)N(C)Cc1ccccc1)S(C)(=O)=O	none (no result: GSH fluor, Arrestin-AP2 inh, Avidin fluor)
CC(Sc1nnc(NC(=O)c2cc3ccccc3oc2=O)s1)c1ccccc1 (stereo not given)	Pemphigus Ab inh 72
N#Cc1cccc(NC(=O)CC2CCCCC2)c1	GSH fluor 260
CCC(Sc1ccc(C(=O)O)cc1)C(=O)O (stereo not given)	Avidin fluor 50
Cc1ccccc1OCC(=O)NCCCNC(=O)c1ccccn1	none (no result: GSH fluor, Avidin fluor, Pemphigus Ab inh)
NC(=NC(=O)c1ccc(Cl)cc1)N1N=CCC1c1ccccc1 (stereo not given)	Pemphigus Ab inh -11.4
COc1ccc(NC(=O)/C(C#N)=C\c2ccc(N3CCOCC3)o2)cc1	none
CC(=O)N1CCc2cc(S(=O)(=O)CCC(=O)NCCc3ccc(Cl)cc3)ccc21	none (no result: GSH fluor, Avidin fluor)
NS(=O)(=O)c1ccc(CCNC(=O)C2CCN(C(=O)Nc3ccccc3)CC2)cc1	Pemphigus Ab inh 57.1 (no result: GSH fluor, Avidin fluor)
COc1ccc(C(=O)Nn2c(C)nc3ccccc3c2=O)cc1Br	Pemphigus Ab inh 72.4 (no result: GSH fluor, Avidin fluor)
CCOc1ccc(S(=O)(=O)Nc2ccc(C(=O)N/N=C(\C)c3ccc(-n4ccnc4)cc3)cc2)cc1	Avidin fluor 50
CCOC(=O)C1=C(N)n2c(s/c(=C\c3cccnc3)c2=O)=C(C(=O)OC)C1c1cccnc1 (stereo not given)	Pemphigus Ab inh 87.8 (no result: GSH fluor, Avidin fluor)
CCN=C1S/C(=C\c2ccc(OC)c(OCC)c2)C(=O)N1CC	GSH fluor 106 (no result: Arrestin-AP2 inh, Pemphigus Ab inh)
CC(=O)Nc1ccc(NC(=O)CSc2nnnn2-c2ccc(F)cc2)cc1	Pemphigus Ab inh 61 (no result: GSH fluor, Avidin fluor)
CCCC(=O)Nc1c2c(nn1-c1ccc(C)cc1)CS(=O)(=O)C2	none (no result: GSH fluor, Avidin fluor)
Cc1ccc(NC(=O)c2ccccc2CCc2ccccc2)c(C)c1	Avidin fluor 56
O=C1N(CN2CCC3(CC2)OCCO3)c2ccccc2C12OCCCO2	none
COc1ccccc1NC(=O)NCCc1ccccc1	none (no result: GSH fluor, Avidin fluor)
COc1ccc(NC(=O)c2cc(-c3ccco3)nc3ccccc23)cc1	Pemphigus Ab inh 65 (no result: GSH fluor, Avidin fluor)
CC(Sc1nnc(N)s1)C(=O)NCc1ccc2c(c1)OCO2 (stereo not given)	none (no result: GSH fluor, Avidin fluor)
N#C/C(=C(/O)CSc1nnc(Cc2cccs2)n1C1CCCCC1)c1nc2ccccc2[nH]1	GSH fluor 228
C#CCOCCOCCOCCNc1nc(N2CCN(C(=O)Cn3cc(CCCCN)nn3)CC2)nc(N2CCN(C(=O)Cn3cc(CCCN=C(N)N)nn3)CC2)n1	none (no result: GSH fluor, Avidin fluor)
Cc1ccc(-c2nc(-c3cccnc3)no2)cc1	Avidin fluor 56
O=C(COC(=O)c1ccc(Cl)cc1[N+](=O)[O-])NC(=O)c1ccccc1	Pemphigus Ab inh 49 (no result: GSH fluor, Avidin fluor)
COC(=O)c1ccc(NS(=O)(=O)c2ccc3c(c2)n(C)c(=O)n3C)cc1	Pemphigus Ab inh 76 (no result: GSH fluor, Avidin fluor)
CC(CC(=O)OCC(=O)NCc1ccc(Cl)cc1)c1ccccc1 (stereo not given)	none (no result: GSH fluor, Avidin fluor)
CC(C)N1CCC(N2CCN(Cc3ccc(C#CC(C)(C)O)s3)CC2CCO)CC1 (stereo not given)	Avidin fluor 134
COc1ccc(NC(=O)c2cc3c(COC(C)=O)cnc(C)c3oc2=Nc2cccc(C(=O)O)c2)c(OC)c1	Pemphigus Ab inh 66.0 (no result: GSH fluor, Avidin fluor)
CCOC(=O)c1cnn(-c2ccc(C)cc2)c1N	GSH fluor 255
NC(=O)c1ncn([C@@H]2O[C@H](CNCc3ccc(OCC(=O)Nc4nccs4)cc3)[C@@H](O)[C@H]2O)n1	none (no result: GSH fluor, Avidin fluor)
Cn1ncc(Cl)c1C(=O)Nc1sc2c(c1C(N)=O)CCC2	GSH fluor 99

Bioassay records: PubChem BioAssay, NMMLSC
